{"data": "Published values collected from several papers", "target": "Phosphatidylinositol 4,5-bisphosphate 3-kinase catalytic subunit gamma isoform (PIK3CG, Homo sapiens, UniProt P48736)"}
{"SMILES": "NS(=O)(=O)c1cc(NC(=O)Cc2ccccc2)ccc1Oc1cccc(Cl)c1", "effect on": "cell-free assay", "method": "competition with immobilised ligand", "concentration": "1 µM", "remaining binding": "77%"}
{"SMILES": "Nc1ncc2c(n1)-c1c([nH]c3ccc(C#CC4CC4)cc13)CCCC2", "effect on": "binding", "method": "competition with immobilised ligand", "concentration": "1 µM", "remaining binding": "77%"}
{"SMILES": "COc1cnc(Nc2cccc(S(N)(=O)=O)c2)nc1N1CCN(c2ccccc2)CC1", "effect on": "binding", "method": "competition with immobilised ligand", "concentration": "1 µM", "remaining binding": "94%"}
{"SMILES": "C[C@H](c1cccc(C#N)c1)n1cc(Cl)cc(C(N)=O)c1=N", "effect on": "cell-free assay", "method": "competition with immobilised ligand", "concentration": "1 µM", "remaining binding": "98%"}
{"SMILES": "C[C@H]1CCN(c2nccc(-c3cnn4ncccc34)n2)C1", "effect on": "binding", "concentration": "1 µM", "remaining binding": "82%"}
{"SMILES": "O=C(Nc1c[nH]nc1C(=O)NC1CCNCC1)c1cc(F)cc(F)c1", "effect on": "binding", "method": "competition with immobilised ligand", "concentration": "1 µM", "remaining binding": "100%"}
{"SMILES": "c1cncc(-c2cccc(Nc3nccc(NC4CCCCC4)n3)c2)c1", "effect on": "binding", "method": "competition with immobilised ligand", "concentration": "10 µM", "remaining binding": "69%"}
{"SMILES": "O=C(NCCCN1CCOCC1)c1ccc(Nc2nccc(-c3cc4ccccc4s3)n2)cc1", "effect on": "binding", "method": "competition with immobilised ligand", "concentration": "1 µM", "remaining binding": "20%"}
{"SMILES": "CN(C)c1nccc(-c2cnn3ncccc23)n1", "effect on": "binding", "concentration": "1 µM", "remaining binding": "76%"}
{"SMILES": "O=C(Nc1cccnn1)N1CCC(=Cc2cccc(Oc3ccc(C(F)(F)F)cn3)c2)CC1", "effect on": "cell-free assay", "method": "competition with immobilised ligand", "concentration": "1 µM", "remaining binding": "100%"}
{"SMILES": "N[C@H]1CCN(c2nccc(-c3cnn4ncccc34)n2)C1", "effect on": "binding", "concentration": "1 µM", "remaining binding": "100%"}
{"SMILES": "N#Cc1ccccc1CSc1nnc2c(n1)[nH]c1ccccc12", "effect on": "binding", "method": "competition with immobilised ligand", "concentration": "10 µM", "remaining binding": "100%"}
{"SMILES": "CCCCN(CCCC)C(=O)CN1C[C@H](c2cc(OC)c3c(c2)OCO3)[C@@H](C(=O)O)[C@@H]1CC(C)(C)CCC", "effect on": "cell-free assay", "method": "competition with immobilised ligand", "concentration": "1 µM", "remaining binding": "76.9%"}
{"SMILES": "C=CC(=O)N1CCC(C(=O)NCC(=O)N2CCN(c3nc(-c4cnc(N)nc4C(F)F)nc(N4CCOCC4)n3)CC2)CC1", "effect on": "binding", "method": "competition with immobilised ligand", "concentration": "1 µM", "remaining binding": "0.1%"}
{"SMILES": "c1cnn2ncc(-c3ccnc(N4CCC45COC5)n3)c2c1", "effect on": "binding", "concentration": "1 µM", "remaining binding": "74%"}
{"SMILES": "O=C(c1ccc(Nc2ncc(Cl)c(-c3cc4ccccc4s3)n2)cc1)N1CCC(N2CCCC2)CC1", "effect on": "binding", "method": "competition with immobilised ligand", "concentration": "1 µM", "remaining binding": "87%"}
{"SMILES": "F[C@@H]1CCN(c2nccc(-c3cnn4ncccc34)n2)C1", "effect on": "binding", "concentration": "1 µM", "remaining binding": "100%"}
{"SMILES": "Cc1cnc(Nc2ccc(C(=O)N3CCC(N4CCCC4)CC3)cc2)nc1-c1cc2ccccc2s1", "effect on": "binding", "method": "competition with immobilised ligand", "concentration": "1 µM", "remaining binding": "81%"}
{"SMILES": "N#Cc1ccc(Nc2ccc3[nH]c(=O)[nH]c3c2)c(Cl)c1", "effect on": "cell-free assay", "method": "competition with immobilised ligand", "concentration": "1 µM", "remaining binding": "92%"}
{"SMILES": "COc1ncc2cc3ccccc3nc2c1C#N", "effect on": "cell-free assay", "method": "competition with immobilised ligand", "concentration": "5 µM", "remaining binding": "100%"}
{"SMILES": "O=C(O)[C@@H]1[C@@H](Cn2nnc3ccccc3c2=O)CC[C@H]1C(=O)c1ccc(OCCC2CCOCC2)cc1", "effect on": "cell-free assay", "method": "competition with immobilised ligand", "concentration": "1 µM", "remaining binding": "100%"}
{"SMILES": "COC(=O)Nc1nc2ccc(C(=O)c3ccccc3)cc2[nH]1", "effect on": "cell-free assay", "method": "competition with immobilised ligand", "concentration": "10 µM", "remaining binding": "18%"}
{"SMILES": "CC1CCCN1c1nccc(-c2cnn3ncccc23)n1 (stereo not drawn)", "effect on": "binding", "concentration": "1 µM", "remaining binding": "100%"}
{"SMILES": "Cn1cc(Cl)c2c(Oc3c(F)cc(Nc4cc(Cl)nc(N)n4)cc3F)ccnc21", "effect on": "cell-free assay", "method": "competition with immobilised ligand", "concentration": "0.1 µM", "remaining binding": "82%"}
